Legend:
[1] = target: T1, Integrin alpha-4/beta-1 (Homo sapiens, UniProt P05556+P13612); test: Displacement of [35S]-labeled ligand from VLA4 in human Jurkat cells washed with buffer containing non activating Ca2+ and Mg2+ by competitive binding assay; type: cell-based
Outline: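 Competition binding in Jurkat cells with a ³⁵S-labeled ligand, VLA-4 held non-activated in Ca²⁺/Mg²⁺ buffer; IC₅₀ reported; data are means of three independent runs or n = 1.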

[2] = test system: Rattus norvegicus; test: Receptor occupancy of VLA4 in rat at 1.5 mg/kg after 12 hrs; type: functional
Outline: (§1)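 Ethyl ester prodrug given orally to rats at 1.5 mpk; VLA-4 receptor occupancy measured at 12 h and 24 h post-dose.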

[3] = test system: Rattus norvegicus; test: Receptor occupancy of VLA4 in rat at 1.5 mg/kg after 24 hrs; type: functional; outline: as §1
[4] = target: T1, Integrin alpha-4/beta-1; test: Inhibition of VLA4 in human whole blood
Outline: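 Competitive binding run in human whole blood; IC₅₀ read-out.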

[5] = target: T1, Integrin alpha-4/beta-1; test: Displacement of [35S]-labeled ligand from VLA4 in human Jurkat cells washed with buffer containing activating Mn2+ by competitive binding assay; type: cell-based
[6] = target: T1, Integrin alpha-4/beta-1; test: Receptor occupancy of VLA4 in whole blood washed with buffer containing activating Mn2+ at 37 degC after 3 hrs; type: tissue-based
[7] = Plasma clearance in rat at 5 mg/kg, po; type: ADME, organism-based; design: dose 5 mg/kg, route oral
[8] = Bioavailability in rat at 5 mg/kg, po; type: ADME, organism-based; settings: in vivo
[9] = test system: Rattus norvegicus; test: AUC in rat at 5 mg/kg, po; type: ADME, organism-based, Plasma; design: dose 5 mg/kg, route oral; settings: in vivo
[10] = Cmax in rat at 5 mg/kg, po; type: ADME, organism-based; design: dose 5 mg/kg, route oral; settings: in vivo
[11] = test system: Rattus norvegicus; test: Receptor occupancy of VLA4 in rat at 5 mg/kg, po after 12 hrs; type: functional
Outline: (§2)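 Parent acid given orally to rats at 5 mpk; VLA-4 receptor occupancy assayed at 12 h and 24 h after dosing.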

[12] = test system: Rattus norvegicus; test: Receptor occupancy of VLA4 in rat at 5 mg/kg, po after 24 hrs; type: functional; outline: as §2
[13] = test system: Integrin alpha-4/beta-1 (Rattus norvegicus); test: Receptor occupancy of VLA4 in rat whole blood washed with buffer containing non activating Ca2+ and Mg2+ at 37 degC after 12 hrs
[14] = test system: Integrin alpha-4/beta-1 (Rattus norvegicus); test: Receptor occupancy of VLA4 in rat whole blood washed with buffer containing non activating Ca2+ and Mg2+ at 37 degC after 24 hrs

T1 sequence (P05556 whole entry): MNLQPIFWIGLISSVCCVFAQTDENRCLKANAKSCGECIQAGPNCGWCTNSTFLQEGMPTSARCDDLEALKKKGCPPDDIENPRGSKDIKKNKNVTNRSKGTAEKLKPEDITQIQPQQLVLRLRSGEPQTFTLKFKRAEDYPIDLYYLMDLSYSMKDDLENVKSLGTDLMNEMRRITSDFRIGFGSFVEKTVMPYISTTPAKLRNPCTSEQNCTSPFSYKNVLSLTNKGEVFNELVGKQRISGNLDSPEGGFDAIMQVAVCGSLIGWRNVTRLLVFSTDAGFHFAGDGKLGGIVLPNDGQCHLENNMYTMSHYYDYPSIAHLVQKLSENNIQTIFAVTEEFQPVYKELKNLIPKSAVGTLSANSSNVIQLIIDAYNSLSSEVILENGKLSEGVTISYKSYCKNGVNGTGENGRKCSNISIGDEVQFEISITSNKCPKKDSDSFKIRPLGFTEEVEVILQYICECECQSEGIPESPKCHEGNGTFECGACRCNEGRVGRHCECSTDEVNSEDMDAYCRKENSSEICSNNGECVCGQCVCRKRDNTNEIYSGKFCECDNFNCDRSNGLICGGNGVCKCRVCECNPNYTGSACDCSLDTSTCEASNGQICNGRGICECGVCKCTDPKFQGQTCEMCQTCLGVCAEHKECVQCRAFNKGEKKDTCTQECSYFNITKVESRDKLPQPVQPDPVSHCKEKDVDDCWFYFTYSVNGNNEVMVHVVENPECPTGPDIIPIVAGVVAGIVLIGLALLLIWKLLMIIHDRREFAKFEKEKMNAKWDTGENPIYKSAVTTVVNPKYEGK
T1 sequence (P13612 whole entry): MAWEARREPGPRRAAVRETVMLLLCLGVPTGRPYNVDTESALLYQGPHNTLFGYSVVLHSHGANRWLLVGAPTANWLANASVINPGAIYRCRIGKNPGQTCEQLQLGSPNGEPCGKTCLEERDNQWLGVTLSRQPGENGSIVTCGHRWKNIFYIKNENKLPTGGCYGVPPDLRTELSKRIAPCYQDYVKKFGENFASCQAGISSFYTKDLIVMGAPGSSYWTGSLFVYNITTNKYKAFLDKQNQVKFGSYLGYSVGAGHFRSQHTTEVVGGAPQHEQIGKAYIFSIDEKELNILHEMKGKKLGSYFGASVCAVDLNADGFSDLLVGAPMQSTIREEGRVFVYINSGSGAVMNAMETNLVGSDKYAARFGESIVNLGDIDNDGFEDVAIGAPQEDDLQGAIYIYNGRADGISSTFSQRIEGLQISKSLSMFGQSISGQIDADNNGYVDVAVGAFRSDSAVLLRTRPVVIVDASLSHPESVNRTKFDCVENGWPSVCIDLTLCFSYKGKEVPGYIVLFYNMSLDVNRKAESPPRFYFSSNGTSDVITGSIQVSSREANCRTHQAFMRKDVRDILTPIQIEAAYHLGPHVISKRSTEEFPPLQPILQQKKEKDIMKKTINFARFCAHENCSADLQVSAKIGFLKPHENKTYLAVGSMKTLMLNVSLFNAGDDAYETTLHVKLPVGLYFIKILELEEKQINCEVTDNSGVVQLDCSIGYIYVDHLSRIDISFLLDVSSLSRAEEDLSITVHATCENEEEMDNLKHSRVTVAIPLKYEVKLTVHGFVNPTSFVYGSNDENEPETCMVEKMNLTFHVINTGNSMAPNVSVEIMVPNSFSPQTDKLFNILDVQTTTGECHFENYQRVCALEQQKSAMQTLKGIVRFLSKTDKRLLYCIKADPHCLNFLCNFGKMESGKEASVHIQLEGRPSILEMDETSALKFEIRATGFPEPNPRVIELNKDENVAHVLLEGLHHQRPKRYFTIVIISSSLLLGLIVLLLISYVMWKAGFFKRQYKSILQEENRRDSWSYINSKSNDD

`N#Cc1cccc(S(=O)(=O)N2C[C@H](N3CC[C@@H](F)C3)C[C@H]2C(=O)N[C@@H](Cc2ccc(NC(=O)c3c(Cl)cncc3Cl)cc2)C(=O)O)c1` showed an IC50 [1] of 0.12 nM.

Compound `CCOC(=O)[C@H](Cc1ccc(NC(=O)c2c(Cl)cncc2Cl)cc1)NC(=O)[C@@H]1C[C@@H](N2CCCC(F)(F)C2)CN1S(=O)(=O)c1cccc(C#N)c1` has an Activity [2] of 88% and an Activity [3] of 60%.

With `N#Cc1cccc(S(=O)(=O)N2C[C@H](N3CCC(F)CC3)C[C@H]2C(=O)N[C@@H](Cc2ccc(NC(=O)c3c(Cl)cncc3Cl)cc2)C(=O)O)c1` the IC50 [1] was 0.35 nM.

Work on `N#Cc1cccc(S(=O)(=O)N2C[C@H](N3CCC(F)(F)C3)C[C@H]2C(=O)N[C@@H](Cc2ccc(NC(=O)c3c(Cl)cncc3Cl)cc2)C(=O)O)c1` yielded an IC50 [1] of 0.1 nM.

`N#Cc1cccc(S(=O)(=O)N2C[C@H](N3CC(F)C3)C[C@H]2C(=O)N[C@@H](Cc2ccc(NC(=O)c3c(Cl)cncc3Cl)cc2)C(=O)O)c1` gave an IC50 [1] of 0.27 nM.

`N#Cc1cccc(S(=O)(=O)N2C[C@H](N3CC[C@H](F)C3)C[C@H]2C(=O)N[C@@H](Cc2ccc(NC(=O)c3c(Cl)cncc3Cl)cc2)C(=O)O)c1` gave an IC50 [1] of 0.24 nM.

For `N#Cc1cccc(S(=O)(=O)N2C[C@H](N3CCCC(F)(F)C3)C[C@H]2C(=O)N[C@@H](Cc2ccc(NC(=O)c3c(Cl)cncc3Cl)cc2)C(=O)O)c1`, the IC50 [1] was 0.03 nM, the IC50 [4] was 0.07 nM and the IC50 [5] was 0.02 nM. For the same compound, the Activity [6] was 95%, the CL/F [7] was > 100 mL/min/kg and the bioavailability [8] was < 5%. It also gave an AUC [9] of 0.05 µM·h, a Cmax [10] of 27 nM and an Activity [11] of 65%. It also gave an Activity [12] of 22%, an Activity [13] of 70% and an Activity [14] of 40%.

Compound `N#Cc1cccc(S(=O)(=O)N2C[C@H](N3CC(F)(F)C3)C[C@H]2C(=O)N[C@@H](Cc2ccc(NC(=O)c3c(Cl)cncc3Cl)cc2)C(=O)O)c1` has an IC50 [1] of 0.9 nM.

`N#Cc1cccc(S(=O)(=O)N2C[C@H](N3CCCC3)C[C@H]2C(=O)N[C@@H](Cc2ccc(NC(=O)c3c(Cl)cncc3Cl)cc2)C(=O)O)c1` showed an IC50 [1] of 0.22 nM.

`N#Cc1cccc(S(=O)(=O)N2C[C@H](N3CCCC(F)C3)C[C@H]2C(=O)N[C@@H](Cc2ccc(NC(=O)c3c(Cl)cncc3Cl)cc2)C(=O)O)c1` (stereo not given in full) showed an IC50 [1] of 0.21 nM.

Compound `N#Cc1cccc(S(=O)(=O)N2C[C@H](N(CC(F)(F)F)C3CCC3)C[C@H]2C(=O)N[C@@H](Cc2ccc(NC(=O)c3c(Cl)cncc3Cl)cc2)C(=O)O)c1` has an IC50 [1] of 0.02 nM and an IC50 [4] of 3.1 nM.

For `N#Cc1cccc(S(=O)(=O)N2C[C@H](N3CCC3)C[C@H]2C(=O)N[C@@H](Cc2ccc(NC(=O)c3c(Cl)cncc3Cl)cc2)C(=O)O)c1`, the IC50 [1] was 0.15 nM.

For `CCOC(=O)[C@H](Cc1ccc(NC(=O)c2c(Cl)cncc2Cl)cc1)NC(=O)[C@@H]1C[C@@H](NC2CCC2)CN1S(=O)(=O)c1cccc(C#N)c1`, the Activity [3] was 25%.

Compound `N#Cc1cccc(S(=O)(=O)N2C[C@H](NC3CCC3)C[C@H]2C(=O)N[C@@H](Cc2ccc(NC(=O)c3c(Cl)cncc3Cl)cc2)C(=O)O)c1` has an IC50 [1] of 0.15 nM and an Activity [6] of 95%.

For `N#Cc1cccc(S(=O)(=O)N2C[C@H](N3CCCCC3)C[C@H]2C(=O)N[C@@H](Cc2ccc(NC(=O)c3c(Cl)cncc3Cl)cc2)C(=O)O)c1`, the IC50 [1] was 0.11 nM.

`N#Cc1cccc(S(=O)(=O)N2C[C@H](N3CCC(F)(F)CC3)C[C@H]2C(=O)N[C@@H](Cc2ccc(NC(=O)c3c(Cl)cncc3Cl)cc2)C(=O)O)c1` showed an IC50 [1] of 0.22 nM.

Reference: ChEMBL document CHEMBL1156022, “Discovery of N-{N-[(3-cyanobenzene) sulfonyl]-4(R)-(3,3-difluoropiperidin-1-yl)-(l)-prolyl}-4-[(3',5'-dichloro-isonicotinoyl) amino]-(l)-phenylalanine (MK-0617), a highly potent and orally active VLA-4 antagonist” (Bioorg Med Chem Lett, 2009)
